Measurements as given in ChEMBL document CHEMBL1123730, “Synthesis and pharmacological evaluation of a new class of 2-(2-aminothiazol-4-yl)-2-hydrazonoacetamido cephalosporins” (J Med Chem, 1987).
Converted amounts (≈) assume the structure as drawn.

How the values were obtained:
[1] = Distribution (50 mg/kg) was determined in kidney 120 min after intramuscular administration; assay type: ADME, organism-based; conditions: im, read-out: Tissue distribution
Summary of the method: (§1)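 Wistar rats (200-250 g, groups of five) given 50 mg/kg in sterile water iv or im; killed at set times, lung, liver and kidney homogenized in 0.1 M pH 7.3 phosphate buffer (tissue:buffer 1:5). Drug assayed by agar diffusion on Nutrient Agar with E. coli ATCC 10536 (37 °C, 18 h); standards in phosphate buffer; detection limit 0.5 μg/mL; mean ± SEM.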

[2] = Distribution (50 mg/kg) was determined in kidney 120 min after intravenous administration; assay type: ADME, organism-based; conditions: in vivo, 2 h; summary of the method: as §1
[3] = Distribution (50 mg/kg) was determined in kidney 60 min after intramuscular administration; assay type: ADME, organism-based; conditions: im, read-out: Tissue distribution; summary of the method: as §1
[4] = Distribution (50 mg/kg) was determined in liver 120 min after intramuscular administration; assay type: ADME, organism-based; conditions: im, read-out: Tissue distribution; summary of the method: as §1
[5] = Distribution (50 mg/kg) was determined in liver 15 min after intramuscular administration; assay type: ADME, organism-based; conditions: im, read-out: Tissue distribution; summary of the method: as §1
[6] = Distribution (50 mg/kg) was determined in liver 15 min after intravenous administration; assay type: ADME, organism-based; conditions: read-out: Tissue distribution; summary of the method: as §1
[7] = Distribution (50 mg/kg) was determined in liver 30 min after intravenous administration; assay type: ADME, organism-based; conditions: read-out: Tissue distribution; summary of the method: as §1
[8] = Distribution (50 mg/kg) was determined in liver 5 min after intramuscular administration; assay type: ADME, organism-based; conditions: in vivo, im; summary of the method: as §1
[9] = Distribution (50 mg/kg) was determined in liver 60 min after intravenous administration; assay type: ADME, organism-based; conditions: read-out: Tissue distribution; summary of the method: as §1
[10] = Distribution (50 mg/kg) was determined in lung 120 min after intramuscular administration; assay type: ADME, organism-based; conditions: im, read-out: Tissue distribution; summary of the method: as §1
[11] = Distribution (50 mg/kg) was determined in lung 120 min after intravenous administration; assay type: ADME, organism-based; conditions: in vivo, 2 h; summary of the method: as §1
[12] = Distribution (50 mg/kg) was determined in lung 30 min after intravenous administration; assay type: ADME, organism-based; conditions: read-out: Tissue distribution; summary of the method: as §1
[13] = Distribution (50 mg/kg) was determined in lung 5 min after intravenous administration; assay type: ADME, organism-based; conditions: read-out: Tissue distribution; summary of the method: as §1
[14] = Distribution (50 mg/kg) was determined in lung 60 min after intramuscular administration; assay type: ADME, organism-based; conditions: im, read-out: Tissue distribution; summary of the method: as §1
[15] = Serum level was determined at 15 min after an intravenous administration of 50 mg/kg in rats; assay type: ADME, organism-based; parameters: dose 50 mg/kg, route intravenous; conditions: rat, read-out: Serum level
Summary of the method: (§2)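 Dose 50 mg/kg in sterile water, iv or im, to Wistar rats 200-250 g, five per time point; killed at set intervals, blood centrifuged for serum. Antibiotic measured by agar diffusion on Nutrient Agar with E. coli ATCC 10536 (37 °C, 18 h), standards diluted in serum; detection limit 1 μg/mL. Mean ± SEM of five rats.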

[16] = Serum level was determined at 15 min after intramuscular administration of 50 mg/kg in rats; assay type: ADME, organism-based; parameters: dose 50 mg/kg, route intramuscular; conditions: rat, im, read-out: Serum level; summary of the method: as §2
[17] = Serum level was determined at 240 min after an intravenous administration of 50 mg/kg in rats; assay type: ADME, organism-based; parameters: dose 50 mg/kg, route intravenous; conditions: rat, read-out: Serum level; summary of the method: as §2
[18] = Serum level was determined at 240 min after intramuscular administration of 50 mg/kg in rats; assay type: ADME, organism-based; parameters: dose 50 mg/kg, route intramuscular; conditions: rat, im, read-out: Serum level; summary of the method: as §2
[19] = Serum level was determined at 30 min after intramuscular administration of 50 mg/kg in rats; assay type: ADME, organism-based; parameters: dose 50 mg/kg, route intramuscular; conditions: rat, im, read-out: Serum level; summary of the method: as §2
[20] = Serum level was determined at 30 min after an intravenous administration of 50 mg/kg in rats; assay type: ADME, organism-based; parameters: dose 50 mg/kg, route intravenous; conditions: rat, read-out: Serum level; summary of the method: as §2
[21] = Serum level was determined at 360 min after intramuscular administration of 50 mg/kg in rats; assay type: ADME, organism-based; parameters: dose 50 mg/kg, route intramuscular; conditions: rat, im, read-out: Serum level; summary of the method: as §2
[22] = Serum level was determined at 5 min after intramuscular administration of 50 mg/kg in rats; assay type: ADME, organism-based; parameters: dose 50 mg/kg, route intramuscular; conditions: rat, im, read-out: Serum level; summary of the method: as §2
[23] = Serum level was determined at 60 min after intramuscular administration of 50 mg/kg in rats; assay type: ADME, organism-based; parameters: dose 50 mg/kg, route intramuscular; conditions: rat, im, read-out: Serum level; summary of the method: as §2
[24] = Serum level was determined at 60 min after an intravenous administration of 50 mg/kg in rats; assay type: ADME, organism-based; parameters: dose 50 mg/kg, route intravenous; conditions: rat, read-out: Serum level; summary of the method: as §2
[25] = Serum level was determined at 120 min after an intravenous administration of 50 mg/kg in rats; assay type: ADME, organism-based; parameters: dose 50 mg/kg, route intravenous; conditions: rat, read-out: Serum level; summary of the method: as §2
[26] = Half-life administered, intravenously; assay type: ADME, organism-based; conditions: in vivo, iv
Summary of the method: (§3)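 Wistar rats (200-250 g, groups of five) given 50 mg/kg in sterile water iv or im; killed at 5-360 min, serum separated. Levels by agar diffusion bioassay, E. coli ATCC 10536 test organism, 37 °C 18 h, standards in serum (detection limit 1 μg/mL); elimination half-life derived from serum time course.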

[27] = system: Bacillus; assay: Geometrical average of minimum bactericidal concentration was determined in isosensitest broth against Bacillus; assay type: functional
[28] = system: Escherichia coli; assay: Geometrical average of minimum bactericidal concentration was determined in isosensitest broth against Escherichia coli; assay type: functional
[29] = system: Escherichia coli; assay: Geometrical average of minimum inhibitory concentration was determined in isosensitest broth against Escherichia coli; assay type: functional
[30] = system: Escherichia coli; assay: In vivo protective dose was determined in infected swiss mice (120/strain) infected ip with Escherichia coli ISM with an inoculum size-0.5 mL of 10 E6 CFU/mL of suspension. Activity in range of 0.90-2.34; assay type: functional
[31] = system: Escherichia coli; assay: Minimum inhibitory concentration against Escherichia coli ISM strain; assay type: functional
[32] = system: Enterobacter; assay: Geometrical average of minimum inhibitory concentration was determined in isosensitest broth against Enterobacter; assay type: functional
[33] = system: Klebsiella; assay: Geometrical average of minimum bactericidal concentration was determined in isosensitest broth against Klebsiella; assay type: functional
[34] = system: Neisseria perflava; assay: Geometrical average of minimum bactericidal concentration was determined in isosensitest broth against Neisseria perfl (1); assay type: functional
[35] = system: Neisseria perflava; assay: Geometrical average of minimum inhibitory concentration was determined in isosensitest broth against Neisseria perfl.; assay type: functional
[36] = system: Pseudomonas; assay: Geometrical average of minimum bactericidal concentration was determined in isosensitest broth against Pseudomonas; assay type: functional
[37] = system: Pseudomonas; assay: Geometrical average of minimum inhibitory concentration was determined in isosensitest broth against Pseudomonas; assay type: functional
[38] = system: Proteus; assay: Geometrical average of minimum bactericidal concentration was determined in isosensitest broth against Proteus; assay type: functional, Proteus sp.
[39] = system: Sarcina; assay: Geometrical average of minimum inhibitory concentration was determined in isosensitest broth against Sarcina; assay type: functional
[40] = system: Salmonella; assay: Geometrical average of minimum bactericidal concentration was determined in isosensitest broth against Salmonella; assay type: functional
[41] = system: Streptococcus; assay: Geometrical average of minimum inhibitory concentration was determined in isosensitest broth against Streptococcus; assay type: functional
[42] = system: Staphylococcus aureus; assay: Geometrical average of minimum inhibitory concentration was determined in isosensitest broth against Staphylococcus (P); assay type: functional
[43] = system: Staphylococcus aureus; assay: Geometrical average of minimum inhibitory concentration was determined in isosensitest broth against Staphylococcus; assay type: functional
[44] = system: Staphylococcus; assay: Geometrical average of minimum bactericidal concentration was determined in isosensitest broth against Staphylococcus (10); assay type: functional
[45] = system: Staphylococcus; assay: Geometrical average of minimum bactericidal concentration was determined in isosensitest broth against Staphylococcus (P); assay type: functional
[46] = system: Serratia; assay: Geometrical average of minimum bactericidal concentration was determined in isosensitest broth against Serratia; assay type: functional
[47] = Geometrical average of minimum inhibitory concentration was determined in isosensitest broth against gram-negative strains.; assay type: functional
[48] = Half-life administered, intramuscularly; assay type: ADME; conditions: im; summary of the method: as §3
[49] = system: Bacillus; assay: Geometrical average of minimum inhibitory concentration was determined in isosensitest broth against Bacillus; assay type: functional
[50] = Distribution (50 mg/kg) was determined in liver 30 min after intramuscular administration; assay type: ADME, organism-based; conditions: im, read-out: Tissue distribution; summary of the method: as §1
[51] = system: Salmonella typhimurium; assay: Minimum inhibitory concentration against Salmonella Typhimurium T.O was determined; assay type: functional, Salmonella enterica subsp. enterica serovar Typhimurium; conditions: Salmonella enterica

Cn1nnnc1SCC1=C(C(=O)O)N2C(=O)[C@@H](NC(=O)/C(=N/N)c3csc(N)n3)[C@H]2SC1
concentration at 2 h [1]: 10200 ng/g | Tissue distribution [2]: Undetectable | concentration at 1 h [3]: 22900 ng/g | concentration at 2 h [4]: 5270 ng/g | concentration at 0.25 h [5]: 15400 ng/g | concentration at 0.25 h [6]: 25800 ng/g | concentration at 0.5 h [7]: 18800 ng/g | Tissue distribution [8]: Undetectable | concentration at 1 h [9]: 9220 ng/g | concentration at 2 h [10]: ≤ 5000 ng/g | Tissue distribution [11]: Undetectable | concentration at 0.5 h [12]: 8970 ng/g | concentration at 5 min [13]: 26400 ng/g | concentration at 1 h [14]: 7660 ng/g | concentration at 0.25 h [15]: 137 µg/mL | concentration at 0.25 h [16]: 86.2 µg/mL | concentration at 4 h [17]: 3.65 µg/mL | concentration at 4 h [18]: 10.2 µg/mL | concentration at 0.5 h [19]: 96.2 µg/mL | concentration at 0.5 h [20]: 87.2 µg/mL | concentration at 6 h [21]: 3.43 µg/mL | concentration at 5 min [22]: 34.6 µg/mL | concentration at 1 h [23]: 64.4 µg/mL | concentration at 1 h [24]: 52.5 µg/mL | concentration at 2 h [25]: 20.5 µg/mL | half-life [26]: 45 min | MBC [27]: 50 µg/mL (≈ 101 µM) | MBC [28]: 1.01 µg/mL (≈ 2.03 µM) | MIC [29]: 0.6 µg/mL (≈ 1.21 µM) | ED50 [30]: 1.45 mg/kg | MIC [31]: 1.1 µg/mL (≈ 2.22 µM) | MIC [32]: 1.96 µg/mL (≈ 3.95 µM) | MBC [33]: 2.78 µg/mL (≈ 5.6 µM) | MBC [34]: < 0.09 µg/mL | MIC [35]: < 0.09 µg/mL | MBC [36]: > 100 µg/mL | MIC [37]: > 100 µg/mL | MBC [38]: 2.45 µg/mL (≈ 4.93 µM) | MIC [39]: 1.56 µg/mL (≈ 3.14 µM) | MBC [40]: 1.79 µg/mL (≈ 3.6 µM) | MIC [41]: 25 µg/mL (≈ 50.3 µM) | MIC [42]: 35.3 µg/mL (≈ 71.1 µM) | MIC [43]: 6.69 µg/mL (≈ 13.5 µM) | MBC [44]: 11.3 µg/mL (≈ 22.7 µM) | MBC [45]: 50 µg/mL (≈ 101 µM) | MBC [46]: 3.12 µg/mL (≈ 6.28 µM) | MIC [47]: 1.74 µg/mL (≈ 3.5 µM) | half-life [48]: 69 min | MIC [49]: 42 µg/mL (≈ 84.6 µM) | concentration at 0.5 h [50]: 22100 ng/g | MIC [51]: 1.1 µg/mL (≈ 2.22 µM)
